Results: publication PMC3228909 (Journal of medicinal chemistry, 2011)
Where “and” joins values, the source holds several entries; their conditions need not be identical. Equal entries are not always repeated. Where two headings read alike, the source gives them in different places.

Assays:
[1] = target: Aβ plaques in postmortem AD brain homogenates (Homo sapiens, UniProt P05067); format: binding
[2] = target: Aβ plaques in postmortem human brain sections (Homo sapiens, UniProt P05067); experiment: In vitro autoradiography of postmortem human brain sections; format: binding
Summary of the method: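 Frozen postmortem brains (confirmed CAA, AD, control) cut at 20 µm. Sections incubated 1 h with the 18F-labelled test compound in 40% ethanol. Washes: saturated Li2CO3 in 40% ethanol (2 min, twice), then 40% ethanol (2 min, once), then a 30 s water rinse. Dried sections exposed to film for 12–18 h; developed images digitized.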

[3] = normal mice, iv, cited from earlier work
[4] = target: Aβ plaques in CAA brain sections (Homo sapiens, UniProt P05067); experiment: Thioflavin S fluorescent staining of neighboring CAA occipital brain sections
Summary of the method: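 Brain sections fixed in 10% neutral buffered formalin for 1 hr. Autofluorescence quenched with 0.05% KMnO4, then bleached in 0.2% K2S2O5/0.2% oxalic acid. Stained 3–5 min with 0.025% thioflavin S in 40% ethanol, differentiated in 50% ethanol. Imaged by fluorescence microscopy with a CCD digital camera.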

Aβ plaques in postmortem human brain sections, sequence (P05067 672-711 limits assumed): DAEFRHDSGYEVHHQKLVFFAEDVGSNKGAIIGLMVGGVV
Aβ plaques in postmortem AD brain homogenates, sequence (P05067 672-711 limits assumed): as above
Aβ plaques in CAA brain sections, sequence (P05067 672-711 limits assumed): as above

## CNc1ccc(/C=C/c2ccc(OCCOCCOCCOCCOCCOCC(COCCOCCOCCOCCOCCOc3ccc(/C=C/c4ccc(NC)cc4)cn3)OCCF)nc2)cc1 [Compound 8b]
[1]
  Ki: 3.24 nM

## CNc1ccc(/C=C/c2ccc(OCCOCCOCCOCCOCCOCCOCC(COCCOCCOCCOCCOCCOCCOc3ccc(/C=C/c4ccc(NC)cc4)cn3)OCCF)nc2)cc1 [Compound 8c]
[1]
  Ki: 7.71 nM

## CNc1ccc(/C=C/c2ccc(OCCOCCOCC[18F])nc2)cc1 [[^18F]5, [^18F]florbetapir f 18]
[2]; AD brain sections
  Autoradiographic labeling of brain sections: labeled intensely
[2]; healthy control (HC) brain sections
  Autoradiographic labeling of brain sections: very low labeling
[3]; 2 min post injection
  Biodistribution, Blood: 3.14 ± 0.69 % dose/gram
  Biodistribution, Bone: 1.43 ± 0.09 % dose/gram
  Biodistribution, Brain (brain uptake): 7.8 % dose/gram and 7.77 ± 1.70 % dose/gram
  Biodistribution, Kidney: 10.9 ± 2.63 % dose/gram
  Biodistribution, Liver: 21.5 ± 1.07 % dose/gram
  Biodistribution, Muscle: 1.06 ± 0.39 % dose/gram
[3]; 30 min post injection
  Biodistribution, Blood: 2.80 ± 0.44 % dose/gram
  Biodistribution, Bone: 1.22 ± 0.17 % dose/gram
  Biodistribution, Brain: 1.59 ± 0.22 % dose/gram
  Biodistribution, Kidney: 6.31 ± 0.58 % dose/gram
  Biodistribution, Liver: 12.9 ± 0.72 % dose/gram
  Biodistribution, Muscle: 1.78 ± 0.34 % dose/gram

## thioflavin S
[4]
  Fluorescent staining of brain sections compared with [18F]8a autoradiography: same labeling of the major blood vessels
